Results: paper PMC6943944 (Journal of medicinal chemistry, 2019)
In brackets after ≈: the same amount, converted by molar mass.

Key:
K. pneumoniae CRE-11 = experiment: Growth inhibition; assay type: cell-based, Klebsiella pneumoniae; conditions: for MIC90: Klebsiella pneumoniae, CRE11, 18 h, read-out: MIC90 K. pneumoniae CRE-11
Outline: (§1)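 Broth microdilution in cation-adjusted Mueller–Hinton II broth made iron-deficient with 2,2′-bipyridine. Test compound stock was 0.3 mM in sterile water, with concentration verified by ICP-OES/UV–vis. Serial dilutions gave a final range of 0.3 × 10−4 to 1.56 × 10−12 M, with diluted inoculum added. Ciprofloxacin served as comparator. Incubation was 18 h at 37 °C with absorbance read. MIC was the lowest concentration giving ≥90% growth inhibition relative to negative-control wells.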

E. coli K12 [1] = experiment: Challenge MIC assay in E. coli with 100-fold excess Fe-siderophore; assay type: cell-based, Escherichia coli; conditions: for MIC90: Escherichia coli, K12, 18 h, read-out: MIC90 (+DP, +100× Fe siderophore)
P. aeruginosa PA01 = experiment: Growth inhibition; assay type: cell-based, Pseudomonas aeruginosa; conditions: for MIC90: Pseudomonas aeruginosa, PA01, 18 h, read-out: MIC90 P. aeruginosa PA01
Outline: as §1

E. coli K12 [2] = experiment: MIC assay in E. coli K12 in iron-deficient; assay type: cell-based; conditions: Escherichia coli, K12, 18 h, read-out: MIC90 (+DP)
S. aureus RN4220 = experiment: Growth inhibition; assay type: cell-based, Staphylococcus aureus; conditions: for MIC90: Staphylococcus aureus, RN4220, 18 h, read-out: MIC90 S. aureus RN4220
E. coli AN193 = experiment: MIC assay in E. coli AN193; assay type: cell-based, Escherichia coli; conditions: E. coli AN193 carrying a mutation of the FhuA gene; compared with wt E. coli K12
[3] = Biodistribution of 67Ga complexes in naive mice; assay type: in vivo; conditions: naive female CBJ mice (n = 3), intravenous, 0.8–1.2 MBq, 1 h p.i.
Outline: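 Naive female CBJ mice (8–10 weeks) received 0.8–1.2 MBq of 67Ga complex via tail-vein catheter. The complex was formed from 67GaCl3 (derived from 67Ga-citrate) and ligand in HEPES at pH 7.4, with labelling checked by radio-HPLC. A 67Ga-citrate group was also dosed. At 1 h p.i. mice were killed, organs harvested and gamma-counted (% ID/g), and urine metabolites analysed by radio-HPLC.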

[4] = cited from earlier work

Row | Molecule | MIC90 (K. pneumoniae CRE-11) | MIC90 (E. coli K12 [1]) | MIC90 (P. aeruginosa PA01) | MIC90 (E. coli K12 [2]) | MIC90 (S. aureus RN4220) | growth inhibitory activity in E. coli AN193 (in words) (E. coli AN193) | also measured
1 | CC(=O)N(O)CCCC(N)C(=O)NC(CCCN(O)C(C)=O)C(=O)NC(CCCN(O)C(C)=O)C(=O)NCCC(=O)N1CCN(c2cc3c(cc2F)c(=O)c(C(=O)O)cn3C2CC2)CC1 (centres unmarked) [apo D2, 7-[4-(3-{5-[N-Acetyl(hydroxyamino)]-2-{5-[N-acetyl(hydroxyamino)]-2-{5-[N-acetyl(hydroxyamino)]-2-aminovalerylamino}-valerylamino}valerylamino}propionyl)-1-piperazinyl]-1-cyclopropyl-6-fluoro-4-oxo-1H-quinoline-3-carboxylic Acid] | > 100 µM | > 100 µM | 7.5 µM (≈ 6.89 µg/mL) | 0.23 µM (≈ 0.211 µg/mL) | 15 µM (≈ 13.8 µg/mL) | completely muted | 
2 | CC(=O)N(O)CCCCCNC(=O)CCC(=O)N(O)CCCCCNC(=O)CCC(=O)N(O)CCCCCNC(=O)CCC(=O)N1CCN(c2cc3c(cc2F)c(=O)c(C(=O)O)cn3C2CC2)CC1 [apo D1, 7-{4-[4-(5-{N-4-[5-(N-4-{5-[N-Acetyl-(hydroxyamino)]pentylamino}−4-oxobutyry(hydroxyamino))pentyl-amino]-4-oxobutyryl(hydroxyamino)}pentylamino)-4-oxobutyryl]-1-piperazinyl}−1-cyclopropyl-6-fluoro-4-oxo-1H-quinoline-3-carboxylic Acid] |  |  |  |  |  | retain comparable MIC values | 
3 | O=C([O-])CC(O)(CC(=O)[O-])C(=O)[O-].[67Ga+3] [^67Ga-citrate] |  |  |  |  |  |  | clearance route from biodistribution (in words) [3]: predominantly renal clearance
4 | CC(=O)N(O)CCCCCNC(=O)CCC(=O)N(O)CCCCCNC(=O)CCC(=O)N(O)CCCCCN [desferrioxamine (DFO), desferrioxamine] |  |  |  |  |  |  | log Ka of the gallium complex [4]: 28.65
5 | albomycin [Fe-D3 (albomycin)] |  |  |  |  |  | completely muted | MIC90 K. pneumoniae CRE-11 (K. pneumoniae CRE-11; carbapenem resistant K. pneumoniae CRE-11, iron-limiting conditions, 37 °C, 18 h): 0.00023 μM; growth inhibitory activity in K. pneumoniae (in words) (K. pneumoniae CRE-11; carbapenem resistant K. pneumoniae, iron-limiting conditions): exceptional potency; MIC90 P. aeruginosa PA01 (P. aeruginosa PA01; wild-type P. aeruginosa PA01, iron-limiting conditions, 37 °C, 18 h): >30 µM; MIC90 S. aureus RN4220 (S. aureus RN4220; wild-type S. aureus RN4220, iron-limiting conditions, 37 °C, 18 h): 0.94 µM
6 | O=C(O)c1cn(C2CC2)c2cc(N3CCNCC3)c(F)cc2c1=O [ciprofloxacin] | 3.12 µM (≈ 1.03 µg/mL) | 0.23 µM (≈ 0.0762 µg/mL) | 0.94 µM (≈ 0.311 µg/mL) | 0.2 µM (≈ 0.0663 µg/mL) | 1.9 µM (≈ 0.63 µg/mL) |  | impact of 100× Fe–DFO or 100× Fe–LDFC on potency (in words) (E. coli K12 [1]; E. coli, challenge MIC assay): no impact
